HSF1 activator – increases HSF-1 driven luciferase reporter signal; NIH3T3-HGL HSF-1 luciferase reporter, MG132, 8 h; 100% = twice DMSO control signal; activation, % at 9 µM; 300,000 tested, 1.7% active; AID 504408;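 active = mean replicate activation of at least 50% with a set share of replicates each reaching 50%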;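 note: 0% = median of the neutral control wells and 100% = twice that signal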
ALR inh – blocks human ALR sulfhydryl oxidase activity | P55789 | purified ALR, DTT oxidation, H2O2 HRP-luminol luminescence | inhibition, % (no concentration beside the values) | 290,000 tested, 3.8% active | AID 485317;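 active = mean replicate inhibition above about 79%, with every replicate also reaching it, limit read from the data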
Target sequence (P55789 whole entry, looked up): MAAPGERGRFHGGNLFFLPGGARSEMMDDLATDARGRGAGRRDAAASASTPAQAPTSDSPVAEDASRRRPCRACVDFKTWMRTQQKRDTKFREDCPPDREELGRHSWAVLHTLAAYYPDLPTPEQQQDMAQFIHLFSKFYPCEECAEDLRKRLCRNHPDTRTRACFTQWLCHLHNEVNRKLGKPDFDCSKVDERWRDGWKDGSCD
HSF1 inhib – HSF1 inhibition | activity change, negative = inhibition, % at 7.5 µM (by protocol) | NIH3T3-HGL HSE-luciferase, MG132-induced, luminescence 8 h; active compounds read low | 300,000 tested, 0.77% active;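 active = more than half of replicate wells show activity change below -50%, luminescence cut by over half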;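 note: luciferase reports HSF-1 transcriptional activity via heat shock element; 0% = median of DMSO wells and -100% = zero luminescence signal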
AI-2 QS mod – modulators of Vibrio harveyi AI-2 quorum sensing system; AID 2094; Vibrio harveyi JMH597 AI-2 luminescence/OD600 ratio, 9 h; active compounds read low; strain lacks LuxN and CqsS sensors; 0 = neutral-control median; activity change, % at 7.5 µM; 300,000 tested, 0.4% active; in the data active = activity change below about -75%, passing the limit was not always enough;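 note: luminescence divided by OD600 gain over 9 h not by final OD600 alone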
PHOSPHO1 block – inhibitors of human PHOSPHO1 phosphatase | AID 1565 | recombinant PHOSPHO1, absorbance phosphatase assay | inhibition, % at 13.3 µM | Q8TCT1 | 290,000 tested, 1.1% active; in the data active = inhibition above about 60%
core dimer inh – blocks dimerization of HCV core protein; 300,000 tested, 0.33% active; inhibition, % at 5 µM; TR-FRET GST/Flag-core106 dimerization, 1536-well;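 active = inhibition above the mean of all tested compounds plus 3 SD, set per screening campaign, cut at about 45% in these data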
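assay system = GST-tagged and Flag-tagged HCV core protein residues 1-106 | controls = unlabelled core106 and no-GST-core106 wells | incubation = compound-protein-antibody incubation 4 h at 22.5 °C | probe or stimulus = Eu donor and XL665 acceptor anti-tag antibodies | read-out = % inhibition based on acceptor/donor emission ratio | signal = TR-FRET 671 and 617 nm emission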
Active calls of the source: *; . = not tested or not shown. This is a sample that favours compounds with a hit; in the whole collection about 6.8% have one here.

SMILES | HSF1 activator | ALR inh | HSF1 inhib | AI-2 QS mod | PHOSPHO1 block | core dimer inh
Cc1nc2ccccn2c1C(=O)NNC(=S)Nc1ccccc1 | 13 | 97* | 14 | 36 | -55 | -5
COc1ccc(OC)c(CNc2ncc(-c3cccc([N+](=O)[O-])c3)n2C)c1 | 2 | 98* | 3 | -7 | 19 | 2
Cc1cccc(NC(=O)c2ccc(Cn3cc(C(F)(F)F)ccc3=O)cc2)c1 | 18 | 4 | -2 | 12 | 65* | 0
COc1ccc(C(C)=O)cc1COC(=O)c1ccc(C)c(S(=O)(=O)N2CCOCC2)c1 | . | 4 | . | . | . | .
CCOC(=O)Cc1cc(=O)n2[nH]c(C(C)(C)C)cc2n1 | 19 | 0 | 0 | -2 | -13 | 4
CCN(C(=O)CSc1nnc(C)c(=O)[nH]1)c1cccc2ccccc12 | . | -13 | . | . | . | .
CCOC(=O)c1c(NC(=O)CSc2nnc(Cc3ccccc3)o2)sc(C)c1C | 36 | 5 | 14 | 41 | -26 | 9
COc1ccc2cc(C(C)C(=O)N3CCC(C(N)=O)CC3)ccc2c1 (configuration not stated) | -9 | -2 | 1 | -9 | 35 | -6
CCc1cc(-c2n[nH]c(=S)n2CC)cs1 | -9 | 28 | 4 | 25 | 53 | 0
CCOC(=O)[C@H]1[C@H]2COc3ccc(OC)cc3[C@H]2N2C(=O)CNC(=O)[C@@]12C | . | -4 | . | . | . | .
COc1ccc(NC2CCCN(C(=O)c3ccc(C(C)=O)cc3)C2)cc1 (configuration not stated) | -10 | 98* | -11 | 19 | -16 | .
O=C(CN1CCC(O)(c2cccc(F)c2)CC1)NCCc1c[nH]c2ccccc12 | 3 | -4 | 1 | 37 | 30 | -4
COc1ccc(N2C(=O)CC(NNc3nc4ccccc4s3)C2=O)cc1 (configuration not stated) | 114* | -1 | 60 | -8 | 11 | 2
S=C(c1ccc(-c2ccc(Br)cc2)o1)N1CCOCC1 | 44 | -3 | 24 | -2 | 18 | -1
O=C(NC(=S)Nc1ccccc1)c1ccc(Br)o1 | 41 | 13 | 15 | 8 | -35 | 10
COc1cccc(/C=N/NC(=S)NC2CC3CC2C2C=CCC32)c1O (configuration not stated) | 105* | -16 | 81 | 22 | 12 | 7
S=c1[nH]nc(-c2ccco2)n1-c1ccc(Cl)cc1 | 8 | 59 | -1 | 28 | -9 | -2
Cc1ccc(C(=O)Cn2nnc3ccccc32)cc1 | 67* | 0 | 26 | 12 | 18 | 2
COc1ccc(N2CCN(CCCNC(=O)CCCn3c(=O)[nH]c4ccsc4c3=O)CC2)cc1 | -5 | 93* | -6 | 18 | 27 | -2
COc1ccc(C)c2sc(NC(=O)C3=COCCO3)nc12 | -76 | 14 | -69* | 32 | -6 | 0
Cc1ccc(SCCC(=O)NCc2ccco2)cc1 | 19 | -7 | 0 | -7 | 11 | 2
CC1(C)CC(=O)C(CCC(=O)c2ccccc2)C(C)(C)N1 (configuration not stated) | -89 | -18 | -86* | 26 | -20 | 4
CC(C)C(C)NC(=O)CSc1nc2scc(-c3ccco3)c2c(=O)n1-c1ccccc1 (configuration not stated) | 22 | 96* | 15 | 12 | 18 | 39
Cc1nonc1C1CCCN1Cc1cn[nH]c1-c1ccc(-c2ccccc2)cc1 (configuration not stated) | 62* | -8 | 49 | 17 | 22 | 1
Cc1cnc(NC(=O)c2c(-c3ccccc3)noc2C)s1 | 0 | -5 | -3 | 10 | 20 | -4
